Assay results published in ChEMBL document CHEMBL1165950, “Design and synthesis of new potent anticancer pyrazoles with high FLT3 kinase inhibitory selectivity” (Bioorg Med Chem, 2010).

Legend:
Type in all cases: functional
[1] = test system: SNB-19; test: Cytotoxicity against human SNB19 cells assessed as cell growth at 0.001 uM after 48 hrs by sulforhodamine B assay; settings: SNB-19, 48 h, read-out: Activity
[2] = test system: NCI/ADR-RES; test: Cytotoxicity against human NCI/ADR-RES cells assessed as cell growth at 1 uM after 48 hrs by sulforhodamine B assay; settings: read-out: Activity
[3] = test system: SK-MEL-28; test: Cytotoxicity against human SK-MEL-28 cells assessed as cell growth at 10 uM; settings: read-out: Activity
Summary of the method: (§1)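 NCI-60 screen: cells grown in RPMI 1640 with 5% FBS and 2 mM L-glutamine, plated at 5000–40,000 cells/well according to doubling time, and preincubated 24 h at 37 °C, 5% CO2. The single 10 µM dose (DMSO stock) was added, then incubated 48 h. Cells were TCA-fixed and stained with 0.4% SRB, read at 515 nm, and growth % calculated against time-zero and control plates.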

[4] = test system: NCI-H460; test: Cytotoxicity against human NCI-H460 cells assessed as cell growth at 100 nM after 48 hrs by sulforhodamine B assay; settings: NCI-H460, 48 h, read-out: Activity
[5] = test system: UO-31; test: Cytotoxicity against human UO31 cells assessed as cell growth at 10 uM; settings: read-out: Activity; summary of the method: as §1
[6] = test system: NCI-H322M; test: Cytotoxicity against human NCI-H322M cells assessed as cell growth at 1 uM after 48 hrs by sulforhodamine B assay; settings: read-out: Activity
[7] = test system: HT-29; test: Cytotoxicity against human HT-29 cells assessed as cell growth at 0.01 uM after 48 hrs by sulforhodamine B assay; settings: HT-29, 48 h, read-out: Activity
[8] = test system: K562; test: Cytotoxicity against human K562 cells assessed as cell growth at 1 uM after 48 hrs by sulforhodamine B assay; settings: K562, 48 h, read-out: Activity
[9] = test system: MOLT-4; test: Cytotoxicity against human MOLT4 cells assessed as cell growth at 10 uM; settings: read-out: Activity; summary of the method: as §1
[10] = test system: HOP-62; test: Cytotoxicity against human HOP62 cells assessed as cell growth at 0.01 uM after 48 hrs by sulforhodamine B assay; settings: HOP-62, 48 h, read-out: Activity
[11] = test system: MDA-MB-468; test: Cytotoxicity against human MDA-MB-468 cells assessed as cell growth at 10 uM after 48 hrs by sulforhodamine B assay; settings: MDA-MB-468, 48 h, read-out: Activity
[12] = test system: Malme-3M; test: Cytotoxicity against human MALME-3M cells assessed as cell growth at 10 uM after 48 hrs by sulforhodamine B assay; settings: read-out: Activity
[13] = test system: CAKI-1; test: Cytotoxicity against human Caki1 cells assessed as cell growth at 10 uM; settings: read-out: Activity
Summary of the method: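 Single-dose NCI-60 screen at 10 µM. Cells were grown in RPMI 1640 with 5% FBS and 2 mM L-glutamine, then treated for 48 h at 37 °C. Protein was measured by SRB staining with absorbance at 515 nm. Percentage growth was recorded, and inhibition percentage was calculated as 100 minus growth percentage.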

[14] = test system: NCI/ADR-RES; test: Cytotoxicity against human NCI/ADR-RES cells assessed as cell growth at 0.01 uM after 48 hrs by sulforhodamine B assay; settings: read-out: Activity
[15] = test system: SNB-75; test: Cytotoxicity against human SNB75 cells assessed as cell growth at 0.001 uM after 48 hrs by sulforhodamine B assay; settings: SNB-75, 48 h, read-out: Activity
[16] = test system: SK-MEL-2; test: Cytotoxicity against human SK-MEL-2 cells assessed as cell growth at 10 uM; settings: read-out: Activity; summary of the method: as §1
[17] = test system: MDA-MB-435; test: Cytotoxicity against human MDA-MB-435 cells assessed as cell growth at 0.001 uM after 48 hrs by sulforhodamine B assay; settings: MDA-MB-435, 48 h, read-out: Activity
[18] = test system: IGROV-1; test: Growth inhibition of human IGROV1 cells after 48 hrs by sulforhodamine B assay; settings: IGROV-1, 48 h; for CC50: read-out: LC50 (the source's name)
Summary of the method: (§2)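 NCI 60-cell screen, five-dose mode. Cells grown in RPMI 1640 with 5% FBS and 2 mM L-glutamine and plated at 5000-40,000 cells/well according to doubling time. After 24 h preincubation, a Tz plate was TCA-fixed. Five concentrations (10-fold or 1/2 log dilutions) were applied for 48 h at 37 °C. SRB staining read at 515 nm. IC50 taken from [(Ti-Tz)/(C-Tz)]×100 = 50.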

[19] = test system: SF-268; test: Cytotoxicity against human SF268 cells assessed as cell growth at 100 nM after 48 hrs by sulforhodamine B assay; settings: SF-268, 48 h, read-out: Activity
[20] = test system: NCI-H23; test: Cytotoxicity against human NCI-H23 cells assessed as cell growth at 1 uM after 48 hrs by sulforhodamine B assay; settings: NCI-H23, 48 h, read-out: Activity
[21] = test system: ACHN; test: Cytotoxicity against human ACHN cells assessed as cell growth at 100 nM after 48 hrs by sulforhodamine B assay; settings: read-out: Activity
Summary of the method: (§3)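 NCI-60 five-dose screen. Cells were grown in RPMI 1640 with 5% FBS and 2 mM L-glutamine, plated at 5000–40,000 cells/well and preincubated for 24 h. Time-zero plates were TCA-fixed. DMSO-solubilized drug was added at five concentrations (10-fold or ½-log serial dilutions) for 48 h at 37 °C, 5% CO2. Cells were TCA-fixed, stained with 0.4% SRB and read at 515 nm. Percent growth used time-zero, control and test absorbances.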

[22] = test system: CCRF-CEM; test: Cytotoxicity against human CCRF-CEM cells assessed as cell growth at 10 uM after 48 hrs by sulforhodamine B assay; settings: read-out: Activity; summary of the method: as §3
[23] = test system: KM12; test: Cytotoxicity against human KM12 cells assessed as cell growth at 0.001 uM after 48 hrs by sulforhodamine B assay; settings: KM12, 48 h, read-out: Activity
[24] = test system: COLO 205; test: Growth inhibition of human COLO205 cells after 48 hrs by sulforhodamine B assay; settings: COLO 205, 48 h; for CC50: read-out: LC50 (the source's name)
Summary of the method: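 NCI five-dose SRB assay in RPMI 1640 with 5% FBS and 2 mM L-glutamine. Cells were preincubated 24 h, then exposed 48 h at 37 °C to five concentrations (10-fold or half-log serial dilutions from DMSO stocks). TCA fixation, SRB staining, and absorbance at 515 nm followed. IC50 was taken where [(Ti−Tz)/(C−Tz)]×100 = 50, with Tz as time-zero cell density.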

[25] = test system: SNB-19; test: Cytotoxicity against human SNB19 cells assessed as cell growth at 10 uM after 48 hrs by sulforhodamine B assay; settings: SNB-19, 48 h, read-out: Activity
[26] = test system: NCI/ADR-RES; test: Cytotoxicity against human NCI/ADR-RES cells assessed as cell growth at 0.001 uM after 48 hrs by sulforhodamine B assay; settings: read-out: Activity
[27] = test system: OVCAR-8; test: Cytotoxicity against human OVCAR8 cells assessed as cell growth at 0.001 uM after 48 hrs by sulforhodamine B assay; settings: OVCAR-8, 48 h, read-out: Activity
[28] = test system: SK-MEL-5; test: Cytotoxicity against human SK-MEL-5 cells assessed as cell growth at 10 uM; settings: read-out: Activity; summary of the method: as §1
[29] = test system: SK-MEL-2; test: Growth inhibition of human SK-MEL-2 cells after 48 hrs by sulforhodamine B assay; settings: SK-MEL-2, 48 h; for CC50: read-out: LC50 (the source's name); summary of the method: as §2

| Compound | growth at 0.001 µM [1] [%] | growth at 1 µM [2] [%] | growth at 10 µM [3] [%] | growth at 0.1 µM [4] [%] | growth at 10 µM [5] [%] | growth at 1 µM [6] [%] | growth at 0.01 µM [7] [%] | growth at 1 µM [8] [%] | growth at 10 µM [9] [%] | growth at 0.01 µM [10] [%] | growth at 10 µM [11] [%] | growth at 10 µM [12] [%] | growth at 10 µM [13] [%] | growth at 0.01 µM [14] [%] | growth at 0.001 µM [15] [%] | growth at 10 µM [16] [%] | growth at 0.001 µM [17] [%] | GI50 [18] [µM] | TGI [18] [µM] | CC50 [18] [µM] | other results |
| --- | --- | --- | --- | --- | --- | --- | --- | --- | --- | --- | --- | --- | --- | --- | --- | --- | --- | --- | --- | --- | --- |
| COc1cc(C)cc(-c2c(-c3ccnc(-c4ccc(C(C)=O)cc4)c3)cnn2CC#N)c1 | 102 | 11 | 62 | 87 | 57.4 | 69 | 96 | 4 | 58 | 81 | -55 | 43 | 70.4 | 91 | 80 | 73.7 | 100 | 3.57 | > 100 | > 100 | growth at 0.1 µM [19]: 85%; growth at 1 µM [20]: 19%; growth at 0.1 µM [21]: 90%; growth at 10 µM [22]: 14%; growth at 0.001 µM [23]: 100%; GI50 [24]: 1.95 µM; TGI [24]: 3.7 µM; CC50 [24]: 7.02 µM; growth at 10 µM [25]: 66%; growth at 0.001 µM [26]: 95%; growth at 0.001 µM [27]: 103%; growth at 10 µM [28]: 49.2%; GI50 [29]: 5.88 µM; TGI [29]: > 100 µM; CC50 [29]: > 100 µM |
| COc1cc(C)cc(-c2c(-c3ccnc(-c4ccc(N(C)C)cc4)c3)cnn2CC#N)c1 | 90 | 7 | 42.1 | -43 | 22.1 | 34 | 26 | -5 | 9.77 | 62 | -59 | 13 | 15.9 | 80 | 88 | 49.3 | 88 | 0.0608 | 40.9 | > 100 | growth at 0.1 µM [19]: 29%; growth at 1 µM [20]: 17%; growth at 0.1 µM [21]: 34%; growth at 10 µM [22]: 8%; growth at 0.001 µM [23]: 95%; GI50 [24]: 0.22 µM; TGI [24]: > 100 µM; CC50 [24]: > 100 µM; growth at 10 µM [25]: 35%; growth at 0.001 µM [26]: 96%; growth at 0.001 µM [27]: 101%; growth at 10 µM [28]: -18.4%; GI50 [29]: 0.204 µM; TGI [29]: > 100 µM; CC50 [29]: > 100 µM |
| Cc1cc(O)cc(-c2nn(CC#N)cc2-c2ccnc(-c3ccc(N(C)C)cc3)c2)c1 | 96 | -10 | 38.1 | 90 | 52.4 | 38 | 96 | 7 | 28.1 | 89 | -61 | -19 | 44.5 | 96 | 83 | 43.2 | 99 | 3.91 | 24.8 | > 100 | growth at 0.1 µM [19]: 90%; growth at 1 µM [20]: 24%; growth at 0.1 µM [21]: 93%; growth at 10 µM [22]: 7%; growth at 0.001 µM [23]: 91%; GI50 [24]: 1.95 µM; TGI [24]: 4.13 µM; CC50 [24]: 87.8 µM; growth at 10 µM [25]: -15%; growth at 0.001 µM [26]: 97%; growth at 0.001 µM [27]: 100%; growth at 10 µM [28]: -16.3%; GI50 [29]: 4.15 µM; TGI [29]: 15.8 µM; CC50 [29]: > 100 µM |
